Values after ≈ are worked out from the molar mass of the structure shown.
Tests used:
Format in all cases: functional
Streptococcus pyogenes [1] = assay: Antibacterial activity against standard Streptococcus pyogenes after 20 hrs by agar dilution method
Summary of the method: (§1)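 MIC by agar dilution. Strains grown on blood agar plates for seed culture. About 5 µl of a suspension of roughly 10^6 CFU/ml spotted onto Sensitivity disk agar with 5% horse blood. Plates incubated at 37 °C for 20 h, then MIC read.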

Staphylococcus aureus [2] = assay: Antibacterial activity against ermC-inducible resistant Staphylococcus aureus after 20 hrs by agar dilution method
Summary of the method: (§2)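 Agar dilution MIC. The inoculum came from a seed culture in Sensitivity test broth. A 5 µl portion of a cell suspension of about 10^6 CFU/ml was inoculated onto Sensitivity disk agar supplemented with 5% horse blood. Plates were incubated at 37 °C for 20 h, then MIC was read.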

Streptococcus pneumoniae [3] = assay: Antibacterial activity against ermB-constitutive resistant Streptococcus pneumoniae after 20 hrs by agar dilution method
Summary of the method: (§3)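 Agar dilution MIC. Streptococcal strains were pre-cultured on blood agar plates. A 5 µl portion of a cell suspension of about 10^6 CFU/ml was inoculated onto Sensitivity disk agar supplemented with 5% horse blood. Plates were incubated at 37 °C for 20 h, then MIC was read.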

Staphylococcus aureus [4] = assay: Antibacterial activity against ermB-inducible resistant Staphylococcus aureus after 20 hrs by agar dilution method; summary of the method: as §2
Staphylococcus aureus [5] = assay: Antibacterial activity against susceptible Staphylococcus aureus after 20 hrs by agar dilution method; summary of the method: as §2
Streptococcus pyogenes [6] = assay: Antibacterial activity against ermB-constitutive resistant Streptococcus pyogenes after 20 hrs by agar dilution method; summary of the method: as §3
Haemophilus influenzae [7] = assay: Antibacterial activity against standard Haemophilus influenzae after 20 hrs by agar dilution method; summary of the method: as §1
Moraxella catarrhalis = assay: Antibacterial activity against standard Moraxella catarrhalis after 20 hrs by agar dilution method; summary of the method: as §1
Streptococcus pneumoniae [8] = assay: Antibacterial activity against susceptible Streptococcus pneumoniae after 20 hrs by agar dilution method; summary of the method: as §1
Staphylococcus aureus [9] = assay: Antibacterial activity against standard Staphylococcus aureus after 20 hrs by agar dilution method; summary of the method: as §2
Streptococcus pneumoniae [10] = assay: Antibacterial activity against mefE efflux-resistant Streptococcus pneumoniae after 20 hrs by agar dilution method; summary of the method: as §3
Streptococcus pneumoniae [11] = assay: Antibacterial activity against ermB-inducible resistant Streptococcus pneumoniae after 20 hrs by agar dilution method; summary of the method: as §3
Streptococcus pyogenes [12] = assay: Antibacterial activity against mefE efflux-resistant Streptococcus pyogenes after 20 hrs by agar dilution method; summary of the method: as §3
Haemophilus influenzae [13] = assay: Antibacterial activity against susceptible Haemophilus influenzae after 20 hrs by agar dilution method; summary of the method: as §1
Staphylococcus aureus [14] = assay: Antibacterial activity against ermA-constitutive resistant Staphylococcus aureus after 20 hrs by agar dilution method; summary of the method: as §2

| SMILES | MIC (Streptococcus pyogenes [1]) [µg/mL] | MIC (Staphylococcus aureus [2]) [µg/mL] | MIC (Streptococcus pneumoniae [3]) [µg/mL] | MIC (Staphylococcus aureus [4]) [µg/mL] | MIC (Staphylococcus aureus [5]) [µg/mL] | MIC (Streptococcus pyogenes [6]) [µg/mL] | MIC (Haemophilus influenzae [7]) [µg/mL] | MIC (Moraxella catarrhalis) [µg/mL] | MIC (Streptococcus pneumoniae [8]) [µg/mL] | MIC (Staphylococcus aureus [9]) [µg/mL] | MIC (Streptococcus pneumoniae [10]) [µg/mL] | MIC (Streptococcus pneumoniae [11]) [µg/mL] | MIC (Streptococcus pyogenes [12]) [µg/mL] | MIC (Haemophilus influenzae [13]) [µg/mL] | MIC (Staphylococcus aureus [14]) [µg/mL] |
| --- | --- | --- | --- | --- | --- | --- | --- | --- | --- | --- | --- | --- | --- | --- | --- |
| CCC(=O)O[C@@H]1CC(=O)O[C@H](C)C[C@H](O)[C@H](N(C)C)/C=C/[C@H](OC(C)=O)[C@H](C)C[C@H](CC=O)[C@H](O[C@@H]2O[C@H](C)[C@@H](O[C@H]3C[C@@](C)(O)[C@@H](OC(=O)CC)[C@H](C)O3)[C@H](N(C)C)[C@H]2O)[C@H]1OC | 0.2 (≈ 0.218 µM) | 0.78 (≈ 0.851 µM) | > 100 | 1.56 (≈ 1.7 µM) | 0.78 (≈ 0.851 µM) | > 100 | 1.56 (≈ 1.7 µM) | 1.56 (≈ 1.7 µM) | 0.2 (≈ 0.218 µM) | 0.78 (≈ 0.851 µM) | 0.2 (≈ 0.218 µM) | > 100 | 0.39 (≈ 0.425 µM) | 25 (≈ 27.3 µM) | > 100 |
| CCC(=O)O[C@@H]1CC(=O)O[C@H](C)C[C@H](O)[C@H](N(C)CCCCCCc2ccccc2)/C=C/[C@H](OC(C)=O)[C@H](C)C[C@H](CC=O)[C@H](O[C@@H]2O[C@H](C)[C@@H](O[C@H]3C[C@@](C)(O)[C@@H](OC(=O)CC)[C@H](C)O3)[C@H](N(C)C)[C@H]2O)[C@H]1OC | 0.2 (≈ 0.188 µM) | 0.39 (≈ 0.367 µM) | 50 (≈ 47 µM) | 0.2 (≈ 0.188 µM) | 0.39 (≈ 0.367 µM) | 25 (≈ 23.5 µM) | 6.25 (≈ 5.88 µM) | 0.78 (≈ 0.734 µM) | 0.1 (≈ 0.094 µM) | 0.39 (≈ 0.367 µM) | 0.2 (≈ 0.188 µM) | 6.25 (≈ 5.88 µM) | 0.2 (≈ 0.188 µM) | 25 (≈ 23.5 µM) | 100 (≈ 94 µM) |
| CCC(=O)O[C@@H]1CC(=O)O[C@H](C)C[C@H](O)[C@H](N(C)CCCc2ccnc3ccccc23)/C=C/[C@H](OC(C)=O)[C@H](C)C[C@H](CC=O)[C@H](O[C@@H]2O[C@H](C)[C@@H](O[C@H]3C[C@@](C)(O)[C@@H](OC(=O)CC)[C@H](C)O3)[C@H](N(C)C)[C@H]2O)[C@H]1OC | 0.05 (≈ 0.0466 µM) | 0.2 (≈ 0.187 µM) | 50 (≈ 46.6 µM) | 0.1 (≈ 0.0933 µM) | 0.1 (≈ 0.0933 µM) | > 100 | 1.56 (≈ 1.45 µM) | 0.39 (≈ 0.364 µM) | 0.013 (≈ 0.0121 µM) | 0.1 (≈ 0.0933 µM) | 0.025 (≈ 0.0233 µM) | 0.78 (≈ 0.727 µM) | 0.1 (≈ 0.0933 µM) | 12.5 (≈ 11.7 µM) | > 100 |
| CCC(=O)O[C@@H]1CC(=O)O[C@H](C)C[C@H](O)[C@H](N(C)CCCc2ccnc3ccccc23)/C=C/[C@H](OC(C)=O)[C@H](C)C[C@H](CC=O)[C@H](O[C@@H]2O[C@H](C)[C@@H](O)[C@H](N(C)C)[C@H]2O)[C@H]1OC | 0.1 (≈ 0.115 µM) | 0.39 (≈ 0.447 µM) | > 50 | 0.39 (≈ 0.447 µM) | 0.39 (≈ 0.447 µM) | > 50 | 0.39 (≈ 0.447 µM) | 0.05 (≈ 0.0573 µM) | 0.025 (≈ 0.0287 µM) | 0.2 (≈ 0.229 µM) | 0.1 (≈ 0.115 µM) | 12.5 (≈ 14.3 µM) | 1.56 (≈ 1.79 µM) | 1.56 (≈ 1.79 µM) | > 50 |
| CCC(=O)O[C@@H]1CC(=O)O[C@H](C)C[C@H](O)[C@H](N(C)CCCn2cnc(-c3cccnc3)c2)/C=C/[C@H](OC(C)=O)[C@H](C)C[C@H](CC=O)[C@H](O[C@@H]2O[C@H](C)[C@@H](O[C@H]3C[C@@](C)(O)[C@@H](OC(=O)CC)[C@H](C)O3)[C@H](N(C)C)[C@H]2O)[C@H]1OC | 0.1 (≈ 0.0919 µM) | 0.39 (≈ 0.358 µM) | > 100 | 0.39 (≈ 0.358 µM) | 0.2 (≈ 0.184 µM) | > 100 | 1.56 (≈ 1.43 µM) | 1.56 (≈ 1.43 µM) | 0.06 (≈ 0.0551 µM) | 0.39 (≈ 0.358 µM) | 0.1 (≈ 0.0919 µM) | 100 (≈ 91.9 µM) | 0.2 (≈ 0.184 µM) | 25 (≈ 23 µM) | > 100 |
